Data on two compounds can be found in ChEMBL document CHEMBL1147340, “1H- and 13C-nmr assignments of phyllanthin and hypophyllanthin: lignans that enhance cytotoxic responses with cultured multidrug-resistant cells” (J Nat Prod, 1993).

One assay deals with ZR-75-1. The assay can be described thus: Cytotoxicity against human ZR-75-1 cells after 2 to 4 days by SRB assay. In kind it is functional. Conditions: read-out: ED50 (the source's name). An outline of the steps:
(§1)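 Test compounds in 10% DMSO added to cell suspensions and incubated 2–4 days at 37° (100% humidity, 5% CO2). Cells fixed with cold 50% TCA for 1 h at 4°, stained with sulforhodamine B, washed with 1% HOAc and solubilized in 10 mM Tris base. OD read at 515 nm; percent growth calculated relative to controls. Top concentration tested 20 μg/ml.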
Background: In SRB staining, fixed cells bind dye roughly in proportion to their protein.

A further assay concerns P388. The assay can be described thus: Cytotoxicity against mouse P388 cells after 2 to 4 days by SRB assay. In kind it is functional. As to conditions: read-out: ED50 (the source's name). Summed up:
as §1

Assay [1] is described as follows: Cytotoxicity against drug-sensitive human KB3 cells after 2 to 4 days by SRB assay. The class given is functional. As to conditions: read-out: ED50 (the source's name). An outline of the steps: as §1
For the next assay, the system named is Col2. The assay can be described thus: Cytotoxicity against human Col2 cells after 2 to 4 days by SRB assay. In kind it is functional. As to conditions: read-out: ED50 (the source's name). An outline of the steps:
as §1

For a further assay, the system named is A-431. Nature of the assay: Cytotoxicity against human A431 cells after 2 to 4 days by SRB assay. The class given is functional. Conditions: read-out: ED50 (the source's name). Summed up:
as §1

Assay [2] in a line: Cytotoxicity against human LUC1 cells after 2 to 4 days by SRB assay. In kind it is functional. Conditions: read-out: ED50 (the source's name). Summed up:
as §1

Assay [3] is described as follows: Cytotoxicity against multidrug-resistant human KBV1 cells after 2 to 4 days by SRB assay in absence of vinblastine. The class given is functional. As to conditions: KB-V1, read-out: ED50 (the source's name). Summed up:
(§2)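 SRB growth assay on KB-V1 cells (compounds in 10% DMSO, 2–4 days at 37°, 5% CO2, TCA fixation, OD 515 nm, percent growth versus controls). Cells were given a range of compound concentrations, either alone or together with 1 μg/ml vinblastine.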

Assay [4] in a line: Cytotoxicity against multidrug-resistant human KBV1 cells after 2 to 4 days by SRB assay in presence of vinblastine. The class given is functional. Conditions: KB-V1, read-out: ED50 (the source's name). Summed up:
as §2

Assay [5] is described as follows: (§3) Displacement of [3H]vinblastine from p-glycoprotein in multidrug-resistant human KBV1 cell membrane vesicles by liquid scintillation counting. In kind it is cell membranes. An outline of the steps: (§4)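 Membrane vesicles were made from KB-V1 cells by homogenization, a 35% sucrose cushion and 100,000 × g pelleting. Incubated 20 min at room temperature, then filtered onto BSA-prewashed glass fiber. Nonspecific binding taken with 1 mM unlabeled vinblastine. Read by scintillation counting and expressed as percent.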

Another assay has as its system SK-MEL-2. Nature of the assay: Cytotoxicity against human SK-MEL-2 cells after 2 to 4 days by SRB assay. In kind it is functional. Conditions: read-out: ED50 (the source's name). Summed up:
as §1

In a further assay the test system is LNCaP. Nature of the assay: Cytotoxicity against human LNCAP cells after 2 to 4 days by SRB assay. As to conditions: read-out: ED50 (the source's name). In kind it is functional. Summed up: as §1
Assay [6] is described as follows: Cytotoxicity against human BCA1 cells after 2 to 4 days by SRB assay. In kind it is functional. Conditions: read-out: ED50 (the source's name). An outline of the steps: as §1
For another assay, the system named is KBV1. Described as §3. The class given is cell membranes. An outline of the steps:
as §4

Assay [7] in a line: Cytotoxicity against multidrug-resistant human KBV1 cells at 1 ug/mL after 2 to 4 days by SRB assay in presence of vinblastine. The class given is functional. Conditions: KB-V1, read-out: ED50 (the source's name).

SMILES strings stand for the structures. Values after ≈ are worked out from the molar mass of the structure shown. Where only a bound is given, the exact number is not on record here.

On to `COC[C@@H]1Cc2cc(OC)c3c(c2[C@H](c2ccc(OC)c(OC)c2)[C@H]1COC)OCO3` [HYPOPHYLLANTHIN], for which the EC50 (in the assay with ZR-75-1; in the assay with P388; in assay [1]; in the assay with Col2; in the assay with A-431; in assay [2]) was more than 20 µg/mL throughout. Also, the EC50 in [3] is more than 20 µg/mL; in assay [4] it was 3.8 µg/mL; in the assay with SK-MEL-2, more than 20 µg/mL; with LNCaP, more than 20 µg/mL; in assay [6], more than 20 µg/mL. Moreover, in assay [5], the IC50 is more than 160 µg/mL.

On to `COC[C@H](Cc1ccc(OC)c(OC)c1)[C@H](COC)Cc1ccc(OC)c(OC)c1` [PHYLLANTHIN], for which the EC50 (with ZR-75-1; with P388; in [1]; in the assay with Col2; with A-431; in assay [2]) was more than 20 µg/mL throughout. The EC50 is 9 µg/mL (≈ 21.5 µM) in assay [3]; more than 20 µg/mL in the assay with SK-MEL-2; 2.1 µg/mL in assay [7]; more than 20 µg/mL in the assay with LNCaP; more than 20 µg/mL in assay [6]. In the assay with KBV1, the ED50 result is “Dose-dependent effect”. The IC50 in [5] was 28 µg/mL (≈ 66.9 µM).

As a reminder, the IC50 is the concentration needed to halve the response being measured. A higher IC50 goes with weaker potency in that assay.
